According to article PMC4567957 (Bioorganic & medicinal chemistry letters, 2015):
Entries after “also recorded” stand apart in the source; their conditions may differ. Each block holds one molecule with its values, some of them ahead of it. Starred links: 1 amine or outer side, 2 acyl side, 3 side chain; linkers in the order of their positions; H or OH if unused. Positions of bridges follow the written chain, without caps; N, C: chain ends. Non-standard residues stand in square brackets, D forms with d. Residues, ends and D or L forms follow the SMILES beside them. *: point of attachment. CH2CONHCH2CH2NHCOCH2 = O=C(C[*:1])NCCNC(=O)C[*:2]; Propanoyl(3,3-Ph2) = O=C(CC(c1ccccc1)c1ccccc1)*; Pyridine(2,6-diCH2) = c1cc(C[*:1])nc(C[*:2])c1; X2 = O=C(CC(c1ccccc1)(c1ccccc1)c1ccccc1)*; Dip = N[C@H](C(=O)O)C(c1ccccc1)c1ccccc1; X1 = CCCCCCCCCCCCCCCC(=O)NCCOCCOCCN*; mXylylene = c1cc(C[*:1])cc(C[*:2])c1; oXylylene = c1ccc(C[*:2])c(C[*:1])c1; NH(CH2CH2O)2CH2CH2NH2 = NCCOCCOCCN*; pXylylene = c1cc(C[*:2])ccc1C[*:1]; Mpa = O=C(O)CCS

Legend:
human ferroportin-GFP = target: T1, human ferroportin-GFP (Homo sapiens, UniProt Q9NP59); assay: In vitro ferroportin; format: cell-based; conditions: for times less active than mHS5: versus mHS5; for bioactivity in Fpn degradation assay (in words): result in words, see Table 1
T1 sequence (Q9NP59 1-571): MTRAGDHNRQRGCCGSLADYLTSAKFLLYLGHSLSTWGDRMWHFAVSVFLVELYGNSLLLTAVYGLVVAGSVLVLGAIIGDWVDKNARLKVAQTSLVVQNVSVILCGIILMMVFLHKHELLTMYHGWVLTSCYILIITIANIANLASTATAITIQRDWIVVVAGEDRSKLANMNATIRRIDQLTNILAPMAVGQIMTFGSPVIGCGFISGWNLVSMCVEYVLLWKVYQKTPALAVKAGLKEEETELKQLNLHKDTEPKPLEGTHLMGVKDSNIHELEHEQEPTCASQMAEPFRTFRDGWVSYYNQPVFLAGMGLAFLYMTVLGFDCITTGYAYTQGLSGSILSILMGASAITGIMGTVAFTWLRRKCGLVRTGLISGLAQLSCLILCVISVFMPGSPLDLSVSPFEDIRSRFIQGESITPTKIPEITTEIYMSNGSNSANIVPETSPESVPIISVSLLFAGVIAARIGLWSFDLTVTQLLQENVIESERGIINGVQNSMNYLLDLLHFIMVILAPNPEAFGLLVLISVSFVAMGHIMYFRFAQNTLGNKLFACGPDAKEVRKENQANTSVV

[1] = Plasma stability in freshly prepared mouse plasma; format: in vitro ADME; conditions: 25 μM, 37 °C
How it was run: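 Test compound, from a 10 mM DMSO stock, spiked into freshly prepared mouse plasma (final 25 μM) and incubated at 37 °C. Aliquots taken at set time points were quenched in DMSO/acetonitrile (1:1) with 0.1% TFA and centrifuged (13000 rpm, 10 min). Supernatants were analysed by triple-quadrupole LC/MS against a peptide internal standard to follow remaining intact peptide over time.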

C57BL/6 mice = format: in vivo, mouse; conditions: subcutaneous, 50–200 nmoles, 24h post-injection

Compound: CC(=O)N[C@@H](CS)C(=O)N[C@@H](Cc1ccccc1)C(=O)N1CCC[C@H]1C(=O)N[C@@H](CCCNC(=N)N)C(=O)N[C@@H](CS)C(=O)N[C@@H](CCCNC(=N)N)C(=O)N[C@@H](Cc1ccccc1)C(=O)N[C@@H](CS)C(N)=O [mHS1] (Ac-CFPRCRFC-NH2; N-terminus and C-terminus assumed)
EC50 (human ferroportin-GFP): > 600 nM
time within which degraded in plasma [1]: ≤ 6 h

Compound: CCCCCCCCCCCCCCCC(=O)NCCOCCOCCNC(=O)[C@@H]1CSCc2cccc(c2)CSC[C@H](NC(=O)CC(c2ccccc2)c2ccccc2)C(=O)N[C@@H](CCCNC(=N)N)C(=O)N[C@@H](CS)C(=O)N[C@@H](CCCNC(=N)N)C(=O)N[C@@H](Cc2ccccc2)C(=O)N1 [mHS26] ({Propanoyl(3,3-Ph2)}-CRCRFC-X1; linker 1-6 via mXylylene; N-terminus and C-terminus assumed)
fold less potent than parental minihepcidin PR73 (human ferroportin-GFP; ratio of EC50 versus PR73): 12.5 ×
in vivo activity (decrease in serum iron) (C57BL/6 mice): no desired biological effect; also recorded: no in vivo potency
plasma stability compared with PR73 [1]: slightly more resistant to plasma driven degradation

Compound: CCCCCCCCCCCCCCCCNC(=O)CN(CC(N)=O)C(=O)CCCCCNC(=O)[C@@H]1CSCc2cccc(c2)CSC[C@H](NC(C)=O)C(=O)N[C@@H](C(c2ccccc2)c2ccccc2)C(=O)N2CCC[C@H]2C(=O)N[C@@H](CCCNC(=N)N)C(=O)N[C@@H](CS)C(=O)N[C@@H](CCCNC(=N)N)C(=O)N[C@@H](Cc2ccccc2)C(=O)N1 [mHS17]
in vivo activity (decrease in serum iron) (C57BL/6 mice): no desired biological effect; also recorded: no in vivo potency

Compound: N=C(N)NCCC[C@@H]1NC(=O)[C@@H](NC(=O)CC(c2ccccc2)(c2ccccc2)c2ccccc2)CSCc2cccc(c2)CSC[C@@H](C(N)=O)NC(=O)[C@H](Cc2ccccc2)NC(=O)[C@H](CCCNC(=N)N)NC(=O)[C@H](CS)NC1=O [mHS19] (X2-CRCRFC-NH2; linker 1-6 via mXylylene; C-terminus assumed)
EC50 (human ferroportin-GFP): ~100 nM
fold less potent than mHS15 (human ferroportin-GFP; versus mHS15): approximately 2 ×

Further lines, results first:

times less active than mHS5 (human ferroportin-GFP): approximately 2 times
Compound: CC(=O)N[C@H]1CSCc2ccccc2CSC[C@@H](C(N)=O)NC(=O)[C@H](Cc2ccccc2)NC(=O)[C@H](CCCNC(=N)N)NC(=O)[C@H](CS)NC(=O)[C@H](CCCNC(=N)N)NC(=O)[C@@H]2CCCN2C(=O)[C@H](Cc2ccccc2)NC1=O [mHS6] (Ac-CFPRCRFC-NH2; linker 1-8 via oXylylene; N-terminus and C-terminus assumed)

increase in potency (4Phe→Dpa) (human ferroportin-GFP; mHS5 versus mHS15): 5 ×
Compound: CC(=O)N[C@H]1CSCc2cccc(c2)CSC[C@@H](C(N)=O)NC(=O)[C@H](Cc2ccccc2)NC(=O)[C@H](CCCNC(=N)N)NC(=O)[C@H](CS)NC(=O)[C@H](CCCNC(=N)N)NC(=O)[C@@H]2CCCN2C(=O)[C@H](C(c2ccccc2)c2ccccc2)NC1=O [mHS15] (Ac-C[Dip]PRCRFC-NH2; linker 1-8 via mXylylene; N-terminus and C-terminus assumed)

bioactivity in Fpn degradation assay (in words) (human ferroportin-GFP): inactive
Compound: CC(=O)N[C@H]1CSCC(=O)NCCNC(=O)CSC[C@@H](C(N)=O)NC(=O)[C@H](Cc2ccccc2)NC(=O)[C@H](CCCNC(=N)N)NC(=O)[C@H](CS)NC(=O)[C@H](CCCNC(=N)N)NC(=O)[C@@H]2CCCN2C(=O)[C@H](Cc2ccccc2)NC1=O [mHS2] (Ac-CFPRCRFC-NH2; linker 1-8 via CH2CONHCH2CH2NHCOCH2; N-terminus and C-terminus assumed)

times less active than mHS5 (human ferroportin-GFP): approximately 2 times
Compound: CC(=O)N[C@H]1CSCc2ccc(cc2)CSC[C@@H](C(N)=O)NC(=O)[C@H](Cc2ccccc2)NC(=O)[C@H](CCCNC(=N)N)NC(=O)[C@H](CS)NC(=O)[C@H](CCCNC(=N)N)NC(=O)[C@@H]2CCCN2C(=O)[C@H](Cc2ccccc2)NC1=O [mHS4] (Ac-CFPRCRFC-NH2; linker 1-8 via pXylylene (inferred))

times more active than mHS22 (human ferroportin-GFP; versus AcNH-containing mHS22): approximately 2 times
Compound: N=C(N)NCCC[C@@H]1NC(=O)[C@H](CS)NC(=O)[C@H](CCCNC(=N)N)NC(=O)[C@@H]2CCCN2C(=O)[C@H](C(c2ccccc2)c2ccccc2)NC(=O)CCSCc2cccc(c2)CSC[C@@H](C(=O)NCCOCCOCCN)NC(=O)[C@H](Cc2ccccc2)NC1=O [mHS23] ([Mpa][Dip]PRCRFC-{NH(CH2CH2O)2CH2CH2NH2}; linker 1-8 via mXylylene (inferred))

bioactivity in Fpn degradation assay (in words) (human ferroportin-GFP): inactive
Compound: CC(=O)N[C@H]1CSCc2cccc(n2)CSC[C@@H](C(N)=O)NC(=O)[C@H](Cc2ccccc2)NC(=O)[C@H](CCCNC(=N)N)NC(=O)[C@H](CS)NC(=O)[C@H](CCCNC(=N)N)NC(=O)[C@@H]2CCCN2C(=O)[C@H](Cc2ccccc2)NC1=O [mHS7] (Ac-CFPRCRFC-NH2; linker 1-8 via Pyridine(2,6-diCH2); N-terminus and C-terminus assumed)
